Here are results for 7 compounds from ChEMBL document CHEMBL1158582, “Novel DNA intercalators without basic side chains as efficient antitumor agents: design, synthesis and evaluation of benzo-[c,d]-indol-malononitrile derivatives” (Bioorg Med Chem, 2010).

The term pIC50 denotes −log10 of the IC50, conventionally taken in molar units. Low readings indicate a large IC50, high ones a small IC50.

One experiment concerns MCF7. The experiment can be described thus: Cytotoxicity against human MCF7 cells after 48 hrs by MTT assay. Type of experiment: functional, cell-based. The following applies: MCF7, 48 h. Put shortly: (§1)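 MTT assay, cells incubated 48 h with a range of compound concentrations. MTT (5 mg/mL in PBS) added, 3 h, formazan dissolved in lysis buffer (200 g/L SDS, 50% formamide, pH 4.7), absorbance read at 570 nm. At least three independent experiments; mean percent absorbance plotted against concentration to give IC50.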
Background: Tetrazolium dyes change colour on reduction, which living cells bring about.

The next experiment deals with SMMC-7721. The experiment can be described thus: Cytotoxicity against human SMMC7721 cells after 48 hrs by MTT assay. In kind it is functional, cell-based. The following applies: SMMC-7721, 48 h. Summed up: as §1
Experiment [1] concerns Nucleic Acid. The experiment can be described thus: Induction of DNA damage-mediated relaxation of Escherichia coli super coiled pBR322 DNA assessed as formation of open circular form-2 DNA after 3 hrs under light condition by UV transilluminator. In kind it is nucleic-acid assay. Summed up:
(§2)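 Supercoiled pBR322 (25 ng/µL) in 20 mM Tris–HCl pH 7.5 with 50 µM compound under light irradiation for 3 h; irradiated DNA alone as control. Products resolved on 1% agarose in 0.5× TAE containing 0.5 µg/mL EB, 80 V, 1.5 h.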

For experiment [2], the system named is Nucleic Acid. The experiment can be described thus: Induction of DNA damage-mediated relaxation of Escherichia coli super coiled pBR322 DNA assessed as formation of linear form-3 DNA after 12 hrs under dark condition by UV transilluminator. In kind it is nucleic-acid assay. Summed up: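 Supercoiled pBR322 (25 ng/µL) in 20 mM Tris–HCl pH 7.5 with 50 µM compound, 12 h at 4 °C in the dark. Quenched with loading buffer; 1% agarose gel in 0.5× TAE with 0.5 µg/mL EB, 80 V, 1.5 h.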

The subject of experiment [3] is Nucleic Acid. In words: Induction of DNA damage-mediated relaxation of Escherichia coli super coiled pBR322 DNA assessed as formation of linear form-3 DNA after 3 hrs under light condition by UV transilluminator. Type of experiment: nucleic-acid assay. Put shortly:
as §2

In experiment [4] the test system is Nucleic Acid. In words: Binding affinity to calf thymus DNA assessed as DNA intercalation at 100 uM by UV-visible spectrophotometry. Type of experiment: nucleic-acid assay. The following applies: Bos taurus; 25 uM; in the assay text read “at 25 uM” for “at 100 uM”. Put shortly: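 UV–vis titration: compound fixed at 25 µM, CT DNA concentration increased; bathochromic shift and hypochromicity taken as the sign of intercalation, isosbestic point followed.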

In experiment [5] the test system is Nucleic Acid. The experiment can be described thus: Binding affinity to calf thymus DNA assessed as increase in DNA viscosity by viscometric titration. Type of experiment: nucleic-acid assay. The following applies: Bos taurus. Put shortly:
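CT DNA sonicated 10 min and filtered through 0.45 µm membrane; DNA 100 µM. Titrations in an Ubbelohde viscometer in a thermostated bath held at 25 ± 0.1 °C.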

In experiment [6] the test system is Nucleic Acid. The experiment can be described thus: Binding affinity to DNA assessed as decrease in ethidium bromide fluorescence at 5 uM by fluorescence spectroscopy. Type of experiment: nucleic-acid assay. Put shortly:
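Fluorescence displacement of ethidium bromide bound to DNA; loss of EB fluorescence taken as displacement by the test agent. Compound alone with DNA measured as a control for the compound's own fluorescence.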

pIC50: −log10 of the molar value. Active and inactive are the calls of the source. No cut-off for these calls is given here.

Regarding `N#CC(C#N)=c1c2cccc3cccc(c32)n1CCCCl`, the pIC50 was 5.16 in the experiment with MCF7 and 6.45 with SMMC-7721. In addition, the outcome with Nucleic Acid [1] and in the experiment on Nucleic Acid [2] was Active.

Regarding `N#CCn1c(=C(C#N)C#N)c2cccc3cccc1c32`, the pIC50 with MCF7 is 4.87; in the experiment on SMMC-7721, 6.59. Further, the outcome in the experiment on Nucleic Acid [1], in the experiment on Nucleic Acid [2] and in the experiment on Nucleic Acid [3] was Active.

In the case of `N#CC(C#N)=c1c2cccc3cccc(c32)n1C(=O)c1ccccc1`, the pIC50 with MCF7 is 4.82; with SMMC-7721, 5.06. The result in the experiment on Nucleic Acid [4] was inactive. The outcome with Nucleic Acid [1] and with Nucleic Acid [2] was Active.

On to `C=CCn1c(=C(C#N)C#N)c2cccc3cccc1c32`, for which the negative logarithm of the IC50 (pIC50) in the experiment on MCF7 was 5.33; in the experiment with SMMC-7721 it was 6.76. The result in the experiment on Nucleic Acid [1], in the experiment on Nucleic Acid [2] and in the experiment with Nucleic Acid [3] was Active.

As to `N#CC(C#N)=c1c2cccc3cccc(c32)n1CCBr`, the values for the pIC50 with MCF7 and in the experiment with SMMC-7721 were 5.27 and 6.68, respectively. Besides, the outcome with Nucleic Acid [1] and in the experiment with Nucleic Acid [2] was Active.

As for `CC(=O)n1c(=C(C#N)C#N)c2cccc3cccc1c32`, the figures for the pIC50 with MCF7 and with SMMC-7721 were 8.52 and 6.94, respectively. The outcome in the experiment with Nucleic Acid [4], in the experiment on Nucleic Acid [1] and in the experiment on Nucleic Acid [2] was Active.

Take `C#CCn1c(=C(C#N)C#N)c2cccc3cccc1c32`: the results for the pIC50 with MCF7 and in the experiment with SMMC-7721 were 4.90 and 6.14, respectively. Besides, the outcome in the experiment on Nucleic Acid [4], with Nucleic Acid [5], with Nucleic Acid [6], in the experiment with Nucleic Acid [1], with Nucleic Acid [2] and in the experiment on Nucleic Acid [3] was Active.
